ChEMBL document CHEMBL4725358 (J Med Chem, 2020)
Active and inactive are the calls of the source. No cut-off for these calls is given here.

Tests used:
Format in all cases: cell-based
[1] = biological target: Probable G-protein coupled receptor 34 (Mus musculus, UniProt Q9R1K6); experiment: Agonist activity at mouse GPR34 expressed in HEK293 cells co-transfected with AP-TGFalpha/Galphaq/i1 assessed as induction of ectodomain shedding of membrane bound AP-TGFalpha after 1 hr by p-NPP substrate based microplate reader analysis; settings: read-out: EC50
Summary of the method: (§1)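 HEK293 cells transiently transfected with AP-TGFα, chimeric Gα and mouse GPR34 vectors, then treated with compound. Empty-vector cells (AP-TGFα plus chimeric Gα) served as background. Receptor-specific AP-TGFα release was taken after subtracting that background, and concentration-response curves gave EC50 and Emax. Mean and SEM of 3−8 independent experiments.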

[2] = biological target: Probable G-protein coupled receptor 34 (Mus musculus) (UniProt Q9R1K6); experiment: Agonist activity at mouse GPR34 expressed in HEK293 cells co-transfected with AP-TGFalpha/Galphaq/i1 assessed as induction of ectodomain shedding of membrane bound AP-TGFalpha after 1 hr by p-NPP substrate based microplate reader analysis relative to control; summary of the method: as §1
[3] = biological target: Probable G-protein coupled receptor 34 (Mus musculus) (UniProt Q9R1K6); experiment: Agonist activity at mouse GPR34 expressed in HEK293 cells co-transfected with AP-TGFalpha/Galphaq/i1 assessed as induction of ectodomain shedding of membrane bound AP-TGFalpha after 1 hr by p-NPP substrate based microplate reader analysis relative to positive control; summary of the method: as §1
[4] = biological target: Putative P2Y purinoceptor 10 (Mus musculus, UniProt Q8BFU7); experiment: Agonist activity at mouse P2Y10 expressed in HEK293 cells co-transfected with AP-TGFalpha/Galphaq/i1 assessed as induction of ectodomain shedding of membrane bound AP-TGFalpha after 1 hr by p-NPP substrate based microplate reader analysis
Summary of the method: (§2)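 Run the same way as the GPR34 shedding assay, but with a mouse P2Y10 expression vector in HEK293 cells alongside AP-TGFα and chimeric Gα. Receptor-specific AP-TGFα release was found by subtracting the empty-vector background. EC50 and Emax came from concentration-response curves. Mean and SEM of 3−8 independent experiments.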

[5] = biological target: Putative P2Y purinoceptor 10 (Mus musculus) (UniProt Q8BFU7); experiment: Agonist activity at mouse P2Y10 expressed in HEK293 cells co-transfected with AP-TGFalpha/Galphaq/i1 assessed as induction of ectodomain shedding of membrane bound AP-TGFalpha after 1 hr by p-NPP substrate based microplate reader analysis relative to control; summary of the method: as §2
[6] = biological target: Putative P2Y purinoceptor 10 (Mus musculus) (UniProt Q8BFU7); experiment: Agonist activity at mouse P2Y10 expressed in HEK293 cells co-transfected with AP-TGFalpha/Galphaq/i1 assessed as induction of ectodomain shedding of membrane bound AP-TGFalpha after 1 hr by p-NPP substrate based microplate reader analysis relative to positive control; summary of the method: as §2

Probable G-protein coupled receptor 34 (Mus musculus), sequence (Q9R1K6 whole entry, the tested form may be a part): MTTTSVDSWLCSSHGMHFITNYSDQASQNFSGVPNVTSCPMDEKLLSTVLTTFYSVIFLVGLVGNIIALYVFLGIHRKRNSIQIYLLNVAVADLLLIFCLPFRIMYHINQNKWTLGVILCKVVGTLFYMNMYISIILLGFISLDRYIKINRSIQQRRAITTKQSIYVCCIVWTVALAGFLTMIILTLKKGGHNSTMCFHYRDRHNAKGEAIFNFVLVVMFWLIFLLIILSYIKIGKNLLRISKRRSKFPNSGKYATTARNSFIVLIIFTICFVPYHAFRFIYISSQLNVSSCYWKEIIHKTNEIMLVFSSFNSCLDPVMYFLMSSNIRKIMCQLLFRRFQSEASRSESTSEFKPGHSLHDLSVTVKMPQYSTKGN
Probable G-protein coupled receptor 34, sequence (Q9R1K6 whole entry, the tested form may be a part): as above
Putative P2Y purinoceptor 10 (Mus musculus), sequence (Q8BFU7 whole entry, the tested form may be a part): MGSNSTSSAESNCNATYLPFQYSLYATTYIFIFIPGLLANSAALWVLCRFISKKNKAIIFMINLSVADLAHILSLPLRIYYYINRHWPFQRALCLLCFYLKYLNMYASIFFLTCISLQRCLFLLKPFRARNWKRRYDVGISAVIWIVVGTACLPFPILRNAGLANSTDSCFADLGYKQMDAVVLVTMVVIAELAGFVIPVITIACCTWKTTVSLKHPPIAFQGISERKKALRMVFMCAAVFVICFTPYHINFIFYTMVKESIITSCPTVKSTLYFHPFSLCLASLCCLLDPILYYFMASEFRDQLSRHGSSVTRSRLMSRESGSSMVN
Putative P2Y purinoceptor 10, sequence (Q8BFU7 whole entry, the tested form may be a part): as above

Compound | EC50 [1] | Emax [2] | fold change (FC) ([3]; filed as agonist) | EC50 [4] | Emax [5] | fold change (FC) ([6]; filed as agonist) | fold change (FC) [6] | fold change (FC) [3]
CCCCCCCC/C=C\CCCCCCCC(=O)OCCCOP(=O)(O)OC[C@H](N)C(=O)O | 540 nM | 6.2% | 0.12 | 20 nM | 13.7% | 0.11 | – | –
CCCCCCCC/C=C\CCCCCCCC(=O)O[C@H](COC)COP(=O)(O)OC[C@H](N)C(=O)O | 160 nM | 9.7% | 0.52 | 70 nM | 2.5% | 0.0088 | – | –
C#CCOC[C@H](COC(=O)CCCCCCC/C=C\CCCCCCCC)OP(=O)(O)OC[C@H](N)C(=O)O | 12 nM | 12.6% | 10 | 420 nM | 3.2% | 0.00074 | – | –
CCCCCCCCCCCOc1ccccc1CCC(=O)OCCOP(=O)(O)OC[C@H](N)C(=O)O | 330 nM | 4.8% | 0.12 | 5.7 nM | 12.7% | 0.32 | – | –
CCCCCCCCCCCOc1ccccc1CCC(=O)O[C@H]1COCC[C@@H]1OP(=O)(O)OC[C@H](N)C(=O)O | > 3000 nM | inactive | – | 150 nM | 12.4% | 0.0085 | – | inactive
CCCCCCCCCCCOc1ccccc1CCC(=O)O[C@@H]1COCCC1OP(=O)(O)OC[C@H](N)C(=O)O (single isomer, unassigned) | 63 nM | 6.4% | 1.3 | 840 nM | 12% | 0.0018 | – | –
CCCCCCCC/C=C\CCCCCCCC(=O)OC[C@H](COC)OP(=O)(O)OC[C@H](N)C(=O)O | 620 nM | 7.5% | 0.13 | > 3000 nM | inactive | – | inactive | –
CCCCCCCCCCCOc1ccccc1CCC(=O)O[C@@H]1CCOC[C@@H]1OP(=O)(O)OC[C@H](N)C(=O)O | 220 nM | 8.9% | 0.61 | 1300 nM | 19.3% | 0.00089 | – | –
CCCCCCCCCCCOc1ccccc1CCC(=O)OC1COCCC1OP(=O)(O)OC[C@H](N)C(=O)O (single isomer, unassigned) | 340 nM | 3.7% | 0.1 | 1300 nM | 8.6% | 0.00079 | – | –
CCCCCCCC/C=C\CCCCCCCC(=O)OCCOP(=O)(O)OC[C@H](N)C(=O)O | > 3000 nM | inactive | – | 66 nM | 10.6% | 0.02 | – | inactive
C[C@H](COC(=O)CCc1ccccc1OCc1cccc(Oc2ccccc2)c1)OP(=O)(O)OC[C@H](N)C(=O)O | 9 nM | 12.4% | 11 | 290 nM | 13.2% | 0.0056 | – | –
CCCCCCCC/C=C\CCCCCCCC(=O)OC[C@@H](C)OP(=O)(O)OC[C@H](N)C(=O)O | 24 nM | 12.8% | 4.8 | 250 nM | 12.4% | 0.0054 | – | –

The next lines start with the values.

EC50 [1] | Emax [2] | fold change (FC) ([3]; filed as agonist) | EC50 [4] | Emax [5] | fold change (FC) ([6]; filed as agonist) | fold change (FC) [6] | fold change (FC) [3] | Compound
6.1 nM | 12.2% | 17 | > 3000 nM | inactive | – | inactive | – | CCCCCCCC/C=C\CCCCCCCC(=O)OC[C@@H](COCCC)OP(=O)(O)OC[C@H](N)C(=O)O
220 nM | 12.4% | 0.44 | 2300 nM | 20.8% | 0.0013 | – | – | N[C@@H](COP(=O)(O)OCCOC(=O)CCc1ccccc1OCc1cccc(Oc2ccccc2)c1)C(=O)O
3.5 nM | 12.3% | 29 | > 3000 nM | inactive | – | inactive | – | CCCCCCCC/C=C\CCCCCCCC(=O)OC[C@@H](COCC)OP(=O)(O)OC[C@H](N)C(=O)O
6.3 nM | 12% | 16 | 170 nM | 13.8% | 0.0099 | – | – | C[C@H](COP(=O)(O)OC[C@H](N)C(=O)O)OC(=O)CCc1ccccc1OCc1cccc(Oc2ccccc2)c1
11 nM | 12.9% | 12 | > 3000 nM | inactive | – | inactive | – | CCCCCCCC/C=C\CCCCCCCC(=O)OC[C@@H](COC)OP(=O)(O)OC[C@H](N)C(=O)O
> 3000 nM | inactive | – | 390 nM | 11.6% | 0.0034 | – | inactive | CCCCCCCC/C=C\CCCCCCCC(=O)O[C@@H](C)COP(=O)(O)OC[C@H](N)C(=O)O
880 nM | 9.6% | 0.13 | 1400 nM | 7.3% | 0.00075 | – | – | CCCCCCCC/C=C\CCCCCCCC(=O)OC[C@@H](COCc1ccccc1)OP(=O)(O)OC[C@H](N)C(=O)O
320 nM | 4.4% | 0.12 | 53 nM | 13.1% | 0.029 | – | – | CCCCCCCC/C=C\CCCCCCCC(=O)OCCCCOP(=O)(O)OC[C@H](N)C(=O)O
2.9 nM | 10% | 32 | 26 nM | 11.4% | 0.039 | – | – | CCCCCCCCCCCOc1ccccc1CCC(=O)OC1COCC[C@H]1OP(=O)(O)OC[C@H](N)C(=O)O (single isomer, unassigned)
> 3000 nM | inactive | – | 420 nM | 3.2% | 0.0012 | – | inactive | CCCCCCCCCCCOc1ccccc1CCC(=O)O[C@H]1CCOC[C@H]1OP(=O)(O)OC[C@H](N)C(=O)O
470 nM | 4.6% | 0.076 | 240 nM | 10.8% | 0.0061 | – | – | CCCCCCCC/C=C\CCCCCCCC(=O)OCCCCCOP(=O)(O)OC[C@H](N)C(=O)O
5.7 nM | 13.5% | 21 | > 3000 nM | inactive | – | inactive | – | COC[C@H](COC(=O)CCc1ccccc1OCc1cccc(Oc2ccccc2)c1)OP(=O)(O)OC[C@H](N)C(=O)O
170 nM | 11.2% | 0.56 | 37 nM | 11.3% | 0.034 | – | – | CCCCCCCC/C=C\CCCCCCCC(=O)OC[C@H](C)OP(=O)(O)OC[C@H](N)C(=O)O
